# Measured values published in ChEMBL document CHEMBL4823260, “From High-Throughput Screening to Target Validation: Benzo[d]isothiazoles as Potent and Selective Agonists of Human Transient Receptor Potential Cation Channel Subfamily M Member 5 Possessing In Vivo Gastrointestinal Prokinetic Activity in Rodents” (J Med Chem, 2021).
# Tests used:
# [1] = Toxicity in CD-1 mouse assessed as effect on behavioral change at 1 to 100 mg/kg, po measured up to 6 hrs; type: organism-based; details: in vivo, dose 1-100 mg/kg
# Summary of the method: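 CD-1 mice dosed orally at 1, 10 or 100 mg/kg or with formulation vehicle (N = 12/group). General health status, locomotion and general behaviour observed at 1, 2, 3 and 6 h after treatment, alongside fecal collection in single grid-floored cages.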
# Mus musculus [2] = assay: Gastroprokinetic activity in CD-1 mouse assessed as stimulation of gastrointestinal motility by measuring fecal number at 10 mg/kg, po measured after 1 hrs (reference value: 3 +/-0.8); type: functional
# Mus musculus [3] = assay: Gastroprokinetic activity in CD-1 mouse assessed as stimulation of gastrointestinal motility by measuring fecal number at 1 mg/kg, po measured after 2 hrs (reference value: 5.3 +/-0.7); type: functional
# [4] = Drug concentration in C57BL6 mouse colon at 3 mg/kg, po administered as single dose measured after 6 hrs by LC-MS/MS analysis; type: ADME, organism-based; details: read-out: Ct
# Summary of the method: (§1)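 Single oral dose of 1, 3 or 100 mg/kg in mouse. Plasma (ng/mL) and colon and ileum (ng/g) exposure sampled at 6, 24 and 48 h, and at 72 h for the top dose; mean values reported.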
# Mus musculus [5] = assay: Gastroprokinetic activity in CD-1 mouse assessed as stimulation of gastrointestinal motility by measuring fecal number at 10 mg/kg, po measured after 3 hrs (reference value: 9.1 +/-1.1); type: functional
# [6] = Drug concentration in C57BL6 mouse colon at 100 mg/kg, po administered as single dose measured after 6 hrs by LC-MS/MS analysis; type: ADME, organism-based; details: read-out: Ct; summary of the method: as §1
# [7] = Drug concentration in C57BL6 mouse colon at 100 mg/kg, po administered as single dose measured after 24 hrs by LC-MS/MS analysis; type: ADME, organism-based; details: read-out: Ct; summary of the method: as §1
# Mus musculus [8] = assay: Gastroprokinetic activity in CD-1 mouse assessed as stimulation of gastrointestinal motility by measuring fecal number at 100 mg/kg, po measured after 3 hrs (reference value: 9.1 +/-1.1); type: functional
# Mus musculus [9] = assay: Gastroprokinetic activity in CD-1 mouse assessed as stimulation of gastrointestinal motility by measuring total fecal weight at 10 mg/kg, po measured after 2 hrs (reference value: 0.13 +/-0.02 g); type: functional
# Mus musculus [10] = assay: Gastroprokinetic activity in CD-1 mouse assessed as stimulation of gastrointestinal motility by measuring total fecal weight at 10 mg/kg, po measured after 6 hrs (reference value: 0.43 +/-0.05 g)
# Mus musculus [11] = assay: Gastroprokinetic activity in CD-1 mouse assessed as stimulation of gastrointestinal motility by measuring fecal number at 10 mg/kg, po measured after 6 hrs (reference value: 20.1 +/-1.4); type: functional
# Mus musculus [12] = assay: Gastroprokinetic activity in CD-1 mouse assessed as stimulation of gastrointestinal motility by measuring total fecal weight at 10 mg/kg, po measured after 3 hrs (reference value: 0.21 +/-0.03 g)
# Mus musculus [13] = assay: Gastroprokinetic activity in CD-1 mouse assessed as stimulation of gastrointestinal motility by measuring fecal number at 100 mg/kg, po measured after 1 hrs (reference value: 3 +/-0.8); type: functional
# [14] = Drug concentration in C57BL6 mouse ileum at 100 mg/kg, po administered as single dose measured after 24 hrs by LC-MS/MS analysis; type: ADME, organism-based; details: read-out: Ct; summary of the method: as §1
# [15] = Drug concentration in C57BL6 mouse ileum at 100 mg/kg, po administered as single dose measured after 48 to 72 hrs by LC-MS/MS analysis; type: ADME, organism-based; details: in vivo, time 48-72 hrs; summary of the method: as §1
# [16] = Drug concentration in C57BL6 mouse plasma at 100 mg/kg, po administered as single dose measured after 24 to 72 hrs by LC-MS/MS analysis; type: ADME, organism-based; details: in vivo, time 24-72 hrs; summary of the method: as §1
# Mus musculus [17] = assay: Gastroprokinetic activity in CD-1 mouse assessed as stimulation of gastrointestinal motility by measuring total fecal weight at 100 mg/kg, po measured after 3 hrs (reference value: 0.21 +/-0.03 g); type: functional
# Mus musculus [18] = assay: Gastroprokinetic activity in CD-1 mouse assessed as stimulation of gastrointestinal motility by measuring fecal number at 1 mg/kg, po measured after 6 hrs (reference value: 20.1 +/-1.4); type: functional
# Mus musculus [19] = assay: Gastroprokinetic activity in CD-1 mouse assessed as stimulation of gastrointestinal motility by measuring total fecal weight at 1 mg/kg, po measured after 2 hrs (reference value: 0.13 +/-0.02 g); type: functional
# Mus musculus [20] = assay: Gastroprokinetic activity in CD-1 mouse assessed as stimulation of gastrointestinal motility by measuring fecal number at 1 mg/kg, po measured after 1 hrs (reference value: 3 +/-0.8); type: functional
# Mus musculus [21] = assay: Gastroprokinetic activity in CD-1 mouse assessed as stimulation of gastrointestinal motility by measuring fecal number at 1 mg/kg, po measured after 3 hrs (reference value: 9.1 +/-1.1); type: functional
# [22] = Drug concentration in C57BL6 mouse colon at 1 mg/kg, po administered as single dose measured after 24 to 48 hrs by LC-MS/MS analysis; type: ADME, organism-based; details: in vivo, time 24-48 hrs; summary of the method: as §1
# Mus musculus [23] = assay: Gastroprokinetic activity in CD-1 mouse assessed as stimulation of gastrointestinal motility by measuring total fecal weight at 1 mg/kg, po measured after 1 hrs (reference value: 0.08 +/-0.02 g); type: functional
# [24] = AUClast in CD-1 mouse at 1 mg/kg, iv measured up to 24 hrs; type: ADME, organism-based; design: route intravenous, dose 1 mg/kg, time <=24; details: in vivo
# [25] = Clast in CD-1 mouse at 1 mg/kg, iv measured up to 24 hrs; type: ADME, organism-based; details: in vivo, read-out: Clast
# [26] = Volume of distribution at steady state in CD-1 mouse at 1 mg/kg, iv measured up to 24 hrs; type: ADME, organism-based; details: in vivo, read-out: Vdss
# [27] = Clast in CD-1 mouse at 10 mg/kg, po measured up to 24 hrs; type: ADME, organism-based; details: in vivo, read-out: Clast
structure (smiles),measurement,setting,value
Clc1cnc(CNc2cc3sncc3cc2Cl)s1,Activity,[1],Non-Toxic
same,Activity,Mus musculus [2],3.4
same,Activity,Mus musculus [3],7.5
same,concentration at 6 h,[4],143 ng/g
same,Activity,Mus musculus [5],10.3
same,concentration at 6 h,[6],2620 ng/g
same,concentration at 24 h,[7],164 ng/g
same,Activity,Mus musculus [8],13
same,Activity,Mus musculus [9],0.18 g
same,Activity,Mus musculus [10],0.39 g
same,Activity,Mus musculus [11],18.5
same,Activity,Mus musculus [12],0.23 g
same,Activity,Mus musculus [13],4
same,concentration at 24 h,[14],202 ng/g
same,Ct,[15],< 20 ng/mL
same,Cp,[16],< 20 ng/mL
same,Activity,Mus musculus [17],0.41 g
same,Activity,Mus musculus [18],24.3
same,Activity,Mus musculus [19],0.15 g
same,Activity,Mus musculus [20],4.3
same,Activity,Mus musculus [21],11.8
same,Ct,[22],< 20 ng/mL
same,Activity,Mus musculus [23],0.09 g
Clc1cnc(CNc2ccc3cnsc3c2)s1,AUClast,[24],541 ng·h/mL
same,concentration at 24 h,[25],2.99 ng/mL
same,Vd,[26],1.12 L/kg
same,concentration at 24 h,[27],2.76 ng/mL
